# DAGLB inh = diacylglycerol lipase beta (human) inhibition. 340,000 tested, 0.059% active. inhibition, % at 5.17 µM. Q8NCG7. HEK293T DAGLB membrane lysate, EnzChek fluorogenic substrate; in the data active = inhibition above about 34%
# TAAR1 antagonist = antagonists of human TAAR1. Q96RJ0. CHO RD-HGA16 TAAR1, Fluo-8 calcium fluorescence, antagonist. inhibition, % at 3 µM. 360,000 tested, 1.5% active;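 active = inhibition above a per-plate cutoff, the mean inhibition of test compounds on that plate plus 3 SD, cut at about 49% in these data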
# Target sequence (Q96RJ0 whole entry, looked up): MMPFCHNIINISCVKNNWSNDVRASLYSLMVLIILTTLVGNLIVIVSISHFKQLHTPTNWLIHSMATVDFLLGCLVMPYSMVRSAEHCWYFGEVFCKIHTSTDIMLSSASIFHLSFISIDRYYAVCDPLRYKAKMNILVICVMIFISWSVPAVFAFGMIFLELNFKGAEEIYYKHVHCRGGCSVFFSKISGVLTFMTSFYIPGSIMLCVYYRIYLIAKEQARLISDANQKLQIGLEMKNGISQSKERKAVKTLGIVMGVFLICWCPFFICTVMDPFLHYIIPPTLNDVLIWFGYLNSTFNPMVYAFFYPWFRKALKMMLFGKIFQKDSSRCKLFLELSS
#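 Test system: CHO RD-HGA16 cells bearing hTAAR1 | Reagent: β-PEA, EC80 | Compound dosing: 3 µM, single point | Schedule: Dye loading 75 min at 37 °C, then 30 min room temperature | Signal: Calcium fluorescence with Fluo-8 | Evaluation: Percent inhibition of PEA-evoked calcium signal, max/basal emission ratio | Control set: DMSO-only wells and EC80 β-PEA-stimulated wells | Repeats: Singlicate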
# TAAR1 ag = agonists of human TAAR1; Q96RJ0; CHO RD-HGA16 TAAR1, Fluo-8 calcium fluorescence; vehicle wells 0%, saturating PEA agonist 100%; activation, % at 3 µM; 360,000 tested, 0.99% active;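 active = activation above the mean activation of all test compounds in the run plus 3 SD, cut at about 38% in these data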
#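 System: CHO RD-HGA16 cells carrying human TAAR1 plus Gα16; Incubation: 17-24 h seeding, 75 min 37 °C dye, 30 min RT; Measured by: Fluo-8 fluorescence, 5 s baseline then 140 s kinetic read; Control set: DMSO and PEA EC100; Replication: single well for each compound.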
# GPR7 antag = antagonists of human GPR7 (neuropeptides B/W receptor 1). inhibition, % at 4.4 µM. P48145. 290,000 tested, 1.1% active. GPR7-expressing cells, fluorescence antagonist assay; in the data active = inhibition above about 16%, passing the limit was not always enough;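 note: cells stimulated with the agonist NPW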
# MPTP block = permeability transition pore inhibition | isolated mouse mitochondria, Ca2+ swelling absorbance, 30 min | inhibition, % at 10 µM | 360,000 tested, 1.4% active;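 active = inhibition of 50% or more, scaled per plate between neutral and stimulator controls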
# TAAR1 ag conf = human TAAR1 agonism, confirmed | shares compounds with TAAR1 ag | CHO RD-HGA16 TAAR1, Fluo-8 calcium fluorescence; scaled: DMSO 0%, maximal phenethylamine 100% | activation, % at 3 µM | 2,400 tested, 82% active | AID 651783;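 active = activation above a cutoff set at the run's mean compound activation plus 3 SD, cut at about 39% in these data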
# Ga16 ag counter = counter-screen for TAAR1 agonists: nonselective agonists in parental cells | activation, % at 3 µM | AID 651787 | CHO-Ga16 parental, Fluo-8 calcium fluorescence; normalized to maximal ATP response, DMSO zero | 2,400 tested, 50% active | shares compounds with TAAR1 ag;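 active = activation above the run cutoff, the mean activation over all tested wells plus 3 SD, cut at about 12% in these data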
# TAAR1 desens = counter-screen for human TAAR1 agonists: agonists that desensitize TAAR1; shares compounds with TAAR1 ag; CHO RD-HGA16 hTAAR1, Fluo-8 calcium, beta-PEA response inhibition; inhibition, % at 3 µM; 2,400 tested, 46% active; AID 651951;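 active = inhibition above the run cutoff, the mean inhibition of all test compounds plus 3 SD, cut at about 49% in these data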;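 note: beta-PEA stimulus applied at its EC80; loss of beta-PEA calcium signal after compound pretreatment read as receptor desensitization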
# Ga16 antag count = nonselective Ga16 antagonist in TAAR1 agonist counter-screen. shares compounds with TAAR1 ag. 2,400 tested, 39% active. AID 651952. inhibition, % at 3 µM. CHO-Ga16 ATP-induced calcium, Fluo-8 fluorescence;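 active = inhibition above the plate's mean compound inhibition plus 3 SD, computed per plate, cut at about 22% in these data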
# Numbers stand for hits; 0 = inactive; - = no result given. This is a sample that favours compounds with a hit; in the whole collection about 4% have one here.
SMILES,DAGLB inh,TAAR1 antagonist,TAAR1 ag,GPR7 antag,MPTP block,TAAR1 ag conf,Ga16 ag counter,TAAR1 desens,Ga16 antag count
COc1cc2c(NCCCCCCO[N+](=O)[O-])ncnc2c(OC)c1OC,-,0,0,-,-,-,-,-,-
Nc1nc(N)c2cc(Sc3ccc4ccccc4c3)ccc2n1,-,0,63,0,0,82,44,57,46
CCCCOc1ccc(C(=O)Oc2ccc(C)nc2)cc1,0,0,0,0,0,-,-,-,-
CSc1ncnc2c1ncn2CCCNCCc1ccccn1,0,0,69,-,0,82,0,0,0
Cc1ccc(NC(=C(C#N)C#N)c2ccccc2)cc1,0,0,0,-,0,-,-,-,-
COc1ccc(NC(=O)N2CCN(c3cccc(C(F)(F)F)c3)CC2)cc1,0,94,89,0,0,0,0,0,24
Cn1c(C(=O)N2CCN(c3nc4ccccc4s3)CC2)cc2sccc21,0,0,45.9,0,0,0,14.4,0,24.6
COc1cccc(OCCCN2CCC(C(O)(c3ccccc3)c3ccccc3)CC2)c1,-,0,42,-,-,0,13,0,26
O=S(=O)(Nc1cccc2ccccc12)c1cccs1,0,0,0,0,0,-,-,-,-
C[C@@H]1CN([C@@H](C)CO)C(=O)CCCn2cc(nn2)CO[C@H]1CN(C)C(=O)Nc1ccc2c(c1)OCO2,-,0,0,-,-,-,-,-,-
CN(CCNC(=O)c1ccc(CS(=O)(=O)c2c(Cl)cccc2Cl)o1)CCc1ccccc1,0,0,44.1,0,0,55.1,0,0,0
Cn1c(=O)c2c(nc(N3CCCCCC3)n2Cc2cccc3ccccc23)n(C)c1=O,0,0,66,0,0,72,42,0,28
O=C(Nc1cccnc1)c1ccc(CSc2ccc(Cl)cc2)o1,-,0,0,-,-,-,-,-,-
COc1ccc(CN(C)CCCn2cnc3c(SC)ncnc32)cc1OC,0,0,0,-,0,-,-,-,-
O=C(CCCN1C(=O)c2ccccc2C1=O)N1CCc2ccccc2C1,0,0,69,0,0,83,0,0,0
CS(=O)(=O)c1ccc(Nc2nc(C(N)Cc3ccccc3)cs2)cc1 (centres undefined),-,0,46.7,-,0,75.1,0,0,0
CC(NCC(O)COCCC12CC3CC(CC(C3)C1)C2)c1ccccc1 (centres undefined),0,87.2,83.6,0,0,69.7,41.5,76.7,64.4
CCCCC[C@H](C)N1C[C@H](COCc2ccccc2)Oc2cc(N3CCC[C@H]3COC)ccc2S1(=O)=O,-,0,0,-,0,-,-,-,-
O=S1(=O)N[C@H](Cc2ccccc2)COc2cccc(F)c21,-,0,0,-,-,-,-,-,-
Nc1nc(N)c2cc(Sc3cccc(C(F)(F)F)c3)ccc2n1,0,0,0,-,0,-,-,-,-
Cn1c(CN2CCCC2)nc2cc(NS(=O)(=O)c3ccc(Cl)cc3)ccc21,0,0,69.5,0,0,93.0,29.7,0,0
NCCc1nc(-c2ccccc2)cs1,0,0,56.2,0,0,73.4,0,61.1,0
Cc1cc(=O)[nH]c(SCC(=O)NCCc2ccccc2)n1,0,-,-,0,0,-,0,-,0
O=C(Nc1ccc2c(c1)OCO2)C1Cc2c(-c3ccc4c(c3)OCO4)ccnc2O1 (centres undefined),-,0,0,-,0,-,-,-,-
NC(=O)[C@@H]1CCCN1C(=O)[C@H](CCc1ccccc1)NC(=O)[C@H]1O[C@@H](n2cnc3c(N)ncnc32)[C@H](O)[C@@H]1O,-,0,0,-,-,-,-,-,-
CCC1CN(C(=O)N2CCC(C(=O)NCCc3ccccc3)CC2)c2ccccc2O1 (centres undefined),0,58,53,0,0,84,16,83,34
CCCOc1ccc2oc(=O)c3c(c2c1)CCCN3C(=O)CN1CCc2ccccc2C1,0,0,72.7,0,0,53.7,0,0,0
CCCCCCCCN1C(=O)[C@H](CC(=O)NCc2ccc(C)o2)C[C@@]2(C(=O)OCC)CCC=C12,-,0,0,-,0,-,-,-,-
O=C(NCc1cccnc1)c1cc(-c2ccccc2)on1,0,0,0,0,0,-,-,-,-
